Assay [1] deals with T1, Toll-like receptor 2 (Homo sapiens, UniProt O60603). Description: Inhibition of TLR2 agonist Pam3Cys-Ser-(Lys)4-OH-mediated IL8 secretion in THP1 cells at 25 uM. The conditions noted are these: THP-1. The class given is functional, cell-based. The method, boiled down:
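THP-1 cells, 4 × 10⁴ per well, were preincubated for 10 min at 37 °C with peptide at a single 25 µM concentration (from 10 mM DMSO stock), with or without Pam3Cys-SK4-OH (50 nM), then incubated 5 h at 37 °C. IL-8 was measured by ELISA in cell-free supernatants and expressed relative to agonist plus equal-solvent control. Triplicates, SD.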

The subject of assay [2] is THP-1. The assay is described as follows: Cytotoxicity against THP1 cells by MTT assay. The class given is functional, cell-based. The method in brief: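 THP-1 cells (RPMI 1640 with 10% FCS, 37 °C, 5% CO2) were exposed to lipolanthionine peptides plus Pam3Cys-SK4-OH (50 nM) for 5 h. After part of the supernatant was removed for ELISA, MTT (1 mg/mL) was added for 4 h. Formazan was dissolved in 10% SDS in 10 mM HCl. A570 was read relative to untreated control cells.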
Background: Tetrazolium dyes change colour on reduction, which living cells bring about.

In assay [3] the target is T1, Toll-like receptor 2. The assay is described as follows: Inhibition of TLR2-mediated IL-8 secretion in THP-1 cells. The format is functional, cell-based. The method in brief:
(§1)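 THP-1 cells, 4 × 10⁴ per well in RPMI 1640/10% FCS, were preincubated with peptides (0.78–25 µM, from 10 mM DMSO stocks) for 10 min at 37 °C. Pam3Cys-SK4-OH (50 nM) was then added for 5 h at 37 °C. IL-8 in cell-free supernatants was measured by matched-pair ELISA against DMSO-matched agonist controls. Triplicates, SD shown.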

Assay [4] concerns the target T1, Toll-like receptor 2. Description: Inhibition of TLR2 agonist Pam3Cys-Ser-(Lys)4-OH-mediated IL8 secretion in THP1 cells. The format is functional, cell-based, THP-1. The conditions noted are these: for Activity: THP-1. The method, boiled down: as §1

Results on 24 compounds are retold here after ChEMBL document CHEMBL1139026, “Lipolanthionine peptides act as inhibitors of TLR2-mediated IL-8 secretion. Synthesis and structure-activity relationships” (J Med Chem, 2006).

Calls of active or inactive are those of the source. The rule behind the calls is not given here. Residues, ends and D or L forms follow the SMILES beside them. *: point of attachment. X5 = CCCCCCCCCCCCCCCCCCCC(=O)N[C@@H](C*)C(=O)NCCCCCCCCCCCCCCCC; X2 = CCCCCCCCCCCCCCCCCC(=O)N[C@@H](C*)C(=O)NCCCCCCCCCCCCCCCC; X6 = CCCCCCCCCCCCCC(=O)N[C@@H](C*)C(=O)NCCCCCCCCCCCC; X3 = CCCCCCCCCCCCCC(=O)N[C@@H](C*)C(=O)NCCCCCCCCCC; X4 = CCCCCCCCCCCCCC(=O)N[C@@H](C*)C(=O)NCCCCCCCC; X7 = CCCCCCCCCCCCCC(=O)N[C@@H](C*)C(=O)NCCCCCC; Arachidoyl = CCCCCCCCCCCCCCCCCCCC(=O)*; Stearoyl = CCCCCCCCCCCCCCCCCC(=O)*; Myristoyl = CCCCCCCCCCCCCC(=O)*

T1 sequence (O60603 whole entry): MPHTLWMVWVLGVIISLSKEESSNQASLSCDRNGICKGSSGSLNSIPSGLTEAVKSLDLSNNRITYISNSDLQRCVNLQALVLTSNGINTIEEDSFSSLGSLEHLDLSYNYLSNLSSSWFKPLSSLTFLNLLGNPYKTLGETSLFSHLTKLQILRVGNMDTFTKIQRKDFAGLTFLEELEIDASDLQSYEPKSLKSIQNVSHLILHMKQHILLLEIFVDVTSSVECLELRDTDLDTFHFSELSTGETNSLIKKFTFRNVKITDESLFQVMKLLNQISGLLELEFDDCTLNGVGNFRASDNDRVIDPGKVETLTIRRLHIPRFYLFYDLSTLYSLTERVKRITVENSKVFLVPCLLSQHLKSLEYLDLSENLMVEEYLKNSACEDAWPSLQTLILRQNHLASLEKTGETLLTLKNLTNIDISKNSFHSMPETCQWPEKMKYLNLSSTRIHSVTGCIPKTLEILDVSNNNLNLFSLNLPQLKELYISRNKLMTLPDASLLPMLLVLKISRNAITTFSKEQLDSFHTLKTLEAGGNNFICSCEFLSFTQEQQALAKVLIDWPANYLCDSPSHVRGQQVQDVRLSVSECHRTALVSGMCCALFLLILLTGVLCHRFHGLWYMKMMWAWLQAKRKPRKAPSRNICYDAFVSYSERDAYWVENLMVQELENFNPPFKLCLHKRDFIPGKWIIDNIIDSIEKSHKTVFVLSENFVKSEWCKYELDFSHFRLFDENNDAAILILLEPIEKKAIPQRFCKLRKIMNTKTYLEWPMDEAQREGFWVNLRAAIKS

Turning to `CCCCCCCCCCCCCCCCNC(=O)[C@H](CSC[C@H](NC(=O)CCCCCCCCCCC)C(=O)N[C@@H](CO)C(=O)N[C@@H](CCCCN)C(=O)N[C@@H](CCCCN)C(=O)N[C@@H](CCCCN)C(=O)N[C@@H](CCCCN)C(N)=O)NC(=O)CCCCCCCCCCC`, the outcome in assay [1] and in assay [3] was Active. For the same compound, in assay [2], the result was inactive.
For the compound `CCCCCCCCCCCCCCCCNC(=O)[C@H](CSC[C@H](NC(=O)CCCCCCCCCCCCC)C(=O)N[C@@H](CO)C(=O)N[C@@H](CCCCN)C(=O)N[C@@H](CCCCN)C(=O)N[C@@H](CCCCN)C(=O)N[C@@H](CCCCN)C(N)=O)NC(=O)CCCCCCCCCCCCC`, the outcome in assay [1] and in assay [3] was Active. Further, the outcome in assay [2] was inactive.
As for `CCCCCCCCCCCCCCCC(=O)O` [PALMITIC ACID], in assay [4], the IC50 is 5 µM and the Activity came to 68%.
Regarding `CCCCCCCCCCCCCCCCNC(=O)[C@@H](CSC[C@@H](NC(=O)CCCCCCCCCCCCC)C(=O)N[C@@H](CO)C(=O)N[C@@H](CCCCN)C(=O)N[C@@H](CCCCN)C(=O)N[C@@H](CCCCN)C(=O)N[C@@H](CCCCN)C(N)=O)NC(=O)CCCCCCCCCCCCC`, the outcome in assay [2] was inactive. Also, the result in assay [3] was Active.
Consider `CCCCCCCCCCCCCCNC(=O)[C@H](CSC[C@H](NC(=O)CCCCCCCCCCCCC)C(=O)N[C@@H](CO)C(=O)N[C@@H](CCCCN)C(=O)N[C@@H](CCCCN)C(=O)N[C@@H](CCCCN)C(=O)N[C@@H](CCCCN)C(N)=O)NC(=O)CCCCCCCCCCCCC`, for which the result in assay [2] was inactive. The outcome in assay [3] was Active.
`CCCCCCCCCCCCCC(=O)N[C@@H](CSC[C@H](NC(=O)CCCCCCCCCCCCC)C(=O)N[C@@H](CO)C(=O)N[C@@H](CCCCN)C(=O)N[C@@H](CCCCN)C(=O)N[C@@H](CCCCN)C(=O)N[C@@H](CCCCN)C(N)=O)C(=O)NCCCCCCCCCC` (Myristoyl-C(X3)SKKKK-NH2): in assay [2], the result was inactive. Also, the outcome in assay [3] was Active.
As to `CCCCCCCCCCCCCCCCNC(=O)[C@@H](CSC[C@H](NC(=O)CCCCCCCCCCCCC)C(=O)N[C@@H](CO)C(=O)N[C@@H](CCCCN)C(=O)N[C@@H](CCCCN)C(=O)N[C@@H](CCCCN)C(=O)N[C@@H](CCCCN)C(N)=O)NC(=O)CCCCCCCCCCCCC`, in assay [2], the outcome was inactive. The result in assay [3] was Active.
The like results for `CCCCCCCCCCCCCCCCNC(=O)[C@H](CSC[C@H](NC(=O)CCCCCCC)C(=O)N[C@@H](CO)C(=O)N[C@@H](CCCCN)C(=O)N[C@@H](CCCCN)C(=O)N[C@@H](CCCCN)C(=O)N[C@@H](CCCCN)C(N)=O)NC(=O)CCCCCCC` were, in that order, “inactive” and “Active”.
In the case of `CCCCCCCCCCCCCCCCNC(=O)[C@H](CS(=O)(=O)C[C@H](NC(=O)CCCCCCCCCCCCCCC)C(=O)N[C@@H](CO)C(=O)N[C@@H](CCCCN)C(=O)N[C@@H](CCCCN)C(=O)N[C@@H](CCCCN)C(=O)N[C@@H](CCCCN)C(N)=O)NC(=O)CCCCCCCCCCCCCCC`, the result in assay [2] was inactive. Further, the outcome in assay [3] was Active.
The corresponding values for `CCCCCCCCCCCCCCCCCC(=O)N[C@@H](CSC[C@H](NC(=O)CCCCCCCCCCCCCCCCC)C(=O)N[C@@H](CO)C(=O)N[C@@H](CCCCN)C(=O)N[C@@H](CCCCN)C(=O)N[C@@H](CCCCN)C(=O)N[C@@H](CCCCN)C(N)=O)C(=O)NCCCCCCCCCCCCCCCC` (Stearoyl-C(X2)SKKKK-NH2) are “inactive” and “Active”.
The corresponding values for `CCCCCCCCCCCCCCCCCCCC(=O)N[C@@H](CSC[C@H](NC(=O)CCCCCCCCCCCCCCCCCCC)C(=O)N[C@@H](CO)C(=O)N[C@@H](CCCCN)C(=O)N[C@@H](CCCCN)C(=O)N[C@@H](CCCCN)C(=O)N[C@@H](CCCCN)C(N)=O)C(=O)NCCCCCCCCCCCCCCCC` (Arachidoyl-C(X5)SKKKK-NH2) are “inactive” and “Active”.
For `CCCCCCCCCCCCCC(=O)N[C@H](CSC[C@@H](NC(=O)CCCCCCCCCCCCC)C(=O)N[C@@H](CO)C(=O)N[C@@H](CCCCN)C(=O)N[C@@H](CCCCN)C(=O)N[C@@H](CCCCN)C(=O)N[C@@H](CCCCN)C(N)=O)C(=O)O`, the outcome in assay [4] and in assay [2] was inactive. In addition, the result in assay [3] was Active.
As to `CCCCCCCCCCCCCC(=O)N[C@@H](CSC[C@H](NC(=O)CCCCCCCCCCCCC)C(=O)N[C@@H](CO)C(=O)N[C@@H](CCCCN)C(=O)N[C@@H](CCCCN)C(=O)N[C@@H](CCCCN)C(=O)N[C@@H](CCCCN)C(N)=O)C(=O)O`, the result in assay [4] and in assay [2] was inactive. Moreover, in assay [3], the outcome was Active.
With `CCCCCCCCCCCCCC(=O)N[C@@H](CSC[C@H](NC(=O)CCCCCCCCCCCCC)C(=O)N[C@@H](CO)C(=O)N[C@@H](CCCCN)C(=O)N[C@@H](CCCCN)C(=O)N[C@@H](CCCCN)C(=O)N[C@@H](CCCCN)C(N)=O)C(=O)NCCCCCC` (Myristoyl-C(X7)SKKKK-NH2), the result in assay [2] was inactive.
As to `CCCCCCCCCCCCCCCCNC(=O)[C@H](CSC[C@H](NC(=O)CCCCCCCCC)C(=O)N[C@@H](CO)C(=O)N[C@@H](CCCCN)C(=O)N[C@@H](CCCCN)C(=O)N[C@@H](CCCCN)C(=O)N[C@@H](CCCCN)C(N)=O)NC(=O)CCCCCCCCC`, the outcome in assay [2] was inactive. In assay [3], the result was Active.
As for `CCCCCCCCCCCCCC(=O)N[C@@H](CSC[C@@H](NC(=O)CCCCCCCCCCCCC)C(=O)N[C@@H](CO)C(=O)N[C@@H](CCCCN)C(=O)N[C@@H](CCCCN)C(=O)N[C@@H](CCCCN)C(=O)N[C@@H](CCCCN)C(N)=O)C(=O)O`, the result in assay [4] and in assay [2] was inactive. Further, the result in assay [3] was Active.
`CCCCCCCCCCCCCC(=O)N[C@@H](CSC[C@@H](NC(=O)CCCCCCCCCCCCC)C(=O)O)C(=O)N[C@@H](CO)C(=O)N[C@@H](CCCCN)C(=O)N[C@@H](CCCCN)C(=O)N[C@@H](CCCCN)C(=O)N[C@@H](CCCCN)C(N)=O`: the result in assay [4] and in assay [2] was inactive. In addition, the outcome in assay [3] was Active.
As to `CCCCCCCCCCCCCCCCNC(=O)[C@H](CSC[C@H](NC(=O)CCCCCCCCCCCCCCC)C(=O)N[C@@H](CO)C(=O)N[C@@H](CCCCN)C(=O)N[C@@H](CCCCN)C(=O)N[C@@H](CCCCN)C(=O)N[C@@H](CCCCN)C(N)=O)NC(=O)CCCCCCCCCCCCCCC`, the result in assay [1] and in assay [3] was Active. Also, the result in assay [2] was inactive.
For `CCCCCCCCCCCCCCCCCCNC(=O)[C@H](CSC[C@H](NC(=O)CCCCCCCCCCCCC)C(=O)N[C@@H](CO)C(=O)N[C@@H](CCCCN)C(=O)N[C@@H](CCCCN)C(=O)N[C@@H](CCCCN)C(=O)N[C@@H](CCCCN)C(N)=O)NC(=O)CCCCCCCCCCCCC`, the outcome in assay [2] was inactive. Further, in assay [3], the outcome was Active.
The corresponding values for `CCCCCCCCCCCCCC(=O)N[C@@H](CSC[C@H](NC(=O)CCCCCCCCCCCCC)C(=O)N[C@@H](CO)C(=O)N[C@@H](CCCCN)C(=O)N[C@@H](CCCCN)C(=O)N[C@@H](CCCCN)C(=O)N[C@@H](CCCCN)C(N)=O)C(=O)NCCCCCCCCCCCC` (Myristoyl-C(X6)SKKKK-NH2) are “inactive” and “Active”.
The corresponding values for `CCCCCCCCCCCCCC(=O)N[C@@H](CSC[C@H](NC(=O)CCCCCCCCCCCCC)C(=O)N[C@@H](CO)C(=O)N[C@@H](CCCCN)C(=O)N[C@@H](CCCCN)C(=O)N[C@@H](CCCCN)C(=O)N[C@@H](CCCCN)C(N)=O)C(=O)NCCCCCCCC` (Myristoyl-C(X4)SKKKK-NH2) are “inactive” and “Active”.
In the case of `CCCCCCCCCCCCCCCCNC(=O)[C@H](CSC[C@H](NC(=O)CCCCC)C(=O)N[C@@H](CO)C(=O)N[C@@H](CCCCN)C(=O)N[C@@H](CCCCN)C(=O)N[C@@H](CCCCN)C(=O)N[C@@H](CCCCN)C(N)=O)NC(=O)CCCCC`, the outcome in assay [2] was inactive. Besides, in assay [3], the outcome was Active.
The corresponding values for `CCCCCCCCCCCCCCCCNC(=O)[C@H](C[S+]([O-])C[C@H](NC(=O)CCCCCCCCCCCCCCC)C(=O)N[C@@H](CO)C(=O)N[C@@H](CCCCN)C(=O)N[C@@H](CCCCN)C(=O)N[C@@H](CCCCN)C(=O)N[C@@H](CCCCN)C(N)=O)NC(=O)CCCCCCCCCCCCCCC` (some centres undefined) are “inactive” and “Active”.
The like results for `CCCCCCCCCCCCCCCCNC(=O)[C@H](CSC[C@@H](NC(=O)CCCCCCCCCCCCC)C(=O)N[C@@H](CO)C(=O)N[C@@H](CCCCN)C(=O)N[C@@H](CCCCN)C(=O)N[C@@H](CCCCN)C(=O)N[C@@H](CCCCN)C(N)=O)NC(=O)CCCCCCCCCCCCC` were, in that order, “inactive” and “Active”.

The IC50 is the concentration that gives 50% inhibition.
